# Assay results collected from several papers.
# Organism: Hepatitis C virus
# Effect on: viral replication
# Action: inhibitor
# Notes: replicon
Compound,assay,system,conditions,EC50 [nM]
O=C1O[C@H]2[C@@H]3OC(=O)c4cc(O)c(O)c(O)c4-c4c(O)c(O)c5oc(=O)c6c(c(O)c(O)c7oc(=O)c4c5c76)-c4c(cc(O)c(O)c4O)C(=O)OC[C@H]3OC(O)[C@@H]2OC(=O)c2cc(O)c(O)c(O)c2-c2c1cc(O)c(O)c2O (mixture of isomers),,"Huh-7, GETYPE2A",48 h,~100000
C=C1/C(=C\C=C2/CCC[C@]3(C)[C@@H]([C@H](C)CCCC(C)(C)O)CC[C@@H]23)C[C@@H](O)C[C@@H]1O,luciferase,"BM4-5, GETYPE1B",5 days,1100
COC(=O)N[C@H](C(=O)N1CCC[C@H]1c1ncc(-c2ccc(-c3ccc(-c4cnc([C@@H]5CCCN5C(=O)[C@@H](NC(=O)OC)C(C)C)[nH]4)cc3)cc2)[nH]1)C(C)C,,GETYPE1B,,0.009
COc1nc(N)nc2c1ncn2[C@@H]1O[C@H](COP(=O)(N[C@@H](C)C(=O)OCC(C)(C)C)Oc2cccc3ccccc23)[C@@H](O)[C@@]1(C)O (some centres unmarked),,GETYPE2A,96 h,7.3
CCN1CCN(C2c3ccccc3-c3ccc(Br)cc32)CC1 (centres unmarked),,"Huh-7.5.1, GETYPE2A",48 h,> 1000
C=C1CC[C@H](O)C/C1=C/C=C1\CCC[C@]2(C)[C@@H]([C@H](C)/C=C/[C@H](C)C(C)C)CC[C@@H]12,luciferase,"BM4-5, GETYPE1B",5 days,14200
CN1CCN([C@@H](c2ccccc2)c2ccc(Cl)cc2)CC1,,"Huh-7.5.1, GETYPE2A",48 h,24
O=C1N[C@H]2[C@H](CS[C@H]2CCCCC(=O)N2CCC[C@@H]2C(=O)Nc2ccc(/C=C/c3ccc(NC(=O)[C@H]4CCCN4C(=O)Cc4ccccc4)cc3)cc2)N1,,GETYPE1B,,> 10000
